# An excerpt weighted towards active compounds, which were near 2.4% of everything screened.
# SUMO1 PPI mod – modulators of SUMO1 protein-protein interactions, primary screen, biochemical, uHTS. Small ubiquitin-related modifier 1 (Homo sapiens), P63165. SUMO1 binding to a labelled peptide, TR-FRET, 1 h. inhibition, % at 20 µM. 360,000 compounds, 0.33% hits. AID 602429, 2012; in the data active means inhibition above about 37%
# Target sequence (P63165 whole entry, looked up): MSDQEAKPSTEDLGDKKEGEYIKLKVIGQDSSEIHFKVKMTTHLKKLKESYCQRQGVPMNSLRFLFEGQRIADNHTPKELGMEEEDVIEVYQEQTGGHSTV
# Scp1 inh – Scp-1 phosphatase inhibitors, primary screen, biochemical, colorimetric, uHTS | Recombinant Scp1, phosphopeptide, malachite green phosphate absorbance | 340,000 compounds, 0.88% hits | inhibition, % at 20 µM;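 active means inhibition above about 50% at 20 µM, limit read from the data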;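 further: plate controls were DMSO wells with enzyme for no effect and wells lacking enzyme for full effect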
#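 Material – SCP-1 phosphatase catalytic domain, residues 76-261 · Buffer or medium – Acidic Tris acetate buffer with magnesium and detergent · Also added – Phospho 17-mer peptide substrate · Compound – single 20 µM dose, 1% DMSO · Times – 45 min room-temperature reaction, 5 min colour, 30 min stabiliser · Technique – Phosphate-binding colour reagent, absorbance read at 630 nm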
# STEP inh – STEP phosphatase inhibitors, primary screen, biochemical, fluorescence intensity, uHTS. AID 588621, 2011. Tyrosine-protein phosphatase non-receptor type 5 (Homo sapiens), P54829. recombinant STEP, OMFP fluorogenic substrate. inhibition, % at 20 µM. 360,000 compounds, 0.25% hits;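 active means inhibition at 20 µM, scaled per plate between control wells, above about 37%, limit read from the data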;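 further: 0% = DMSO with enzyme and substrate and 100% = substrate only without enzyme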
# Target sequence (P54829 whole entry, looked up): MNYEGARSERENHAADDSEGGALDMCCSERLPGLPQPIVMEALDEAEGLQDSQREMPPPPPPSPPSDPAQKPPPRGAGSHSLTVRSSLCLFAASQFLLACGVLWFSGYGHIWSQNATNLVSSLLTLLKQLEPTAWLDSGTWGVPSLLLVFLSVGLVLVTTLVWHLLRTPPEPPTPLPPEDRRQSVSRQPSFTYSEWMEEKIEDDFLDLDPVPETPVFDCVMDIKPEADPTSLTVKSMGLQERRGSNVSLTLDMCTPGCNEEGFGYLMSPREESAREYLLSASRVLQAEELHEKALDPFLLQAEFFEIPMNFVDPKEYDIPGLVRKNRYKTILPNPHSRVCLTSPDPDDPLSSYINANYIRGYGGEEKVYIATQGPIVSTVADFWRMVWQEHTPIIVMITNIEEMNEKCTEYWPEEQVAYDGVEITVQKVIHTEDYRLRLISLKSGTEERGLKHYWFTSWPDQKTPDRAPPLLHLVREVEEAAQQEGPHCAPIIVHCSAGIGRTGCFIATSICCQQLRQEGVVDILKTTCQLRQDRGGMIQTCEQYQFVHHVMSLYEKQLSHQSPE
#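 Material: STEP (striatal-enriched tyrosine phosphatase) enzyme, cell-free; Compound dosing: 20 µM single dose in 1% DMSO; Technique: fluorescence read at 480 nm ex / 540 nm em; Times: reaction 20 min, ambient temperature; Medium: 50 mM Bis-Tris pH 6.0 with 2.5 mM DTT and 0.005% Tween 20; Also added: OMFP at 25 µM.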
# NadD inh – inhibitors of S. aureus NadD, primary screen, biochemical, colorimetric, uHTS | Nicotinate-nucleotide adenylyltransferase NadD (Staphylococcus aureus N315) | purified NadD enzyme, colorimetric absorbance read-out | inhibition, % at 20 µM | 360,000 compounds, 0.78% hits; in the data active means inhibition above about 26%
# DNMT1 inh – human DNMT1 methyltransferase inhibitors, primary screen, biochemical, molecular beacon, fluorescence, HinP1I cleavage, uHTS; inhibition (reported as % activation of signal), % at 10 µM; DNA (cytosine-5)-methyltransferase 1 (Homo sapiens), P26358; 360,000 compounds, 0.83% hits; AID 588458, 2011; in the data active means inhibition above about 50%
# LMPTP block – LMPTP phosphatase inhibitors, primary screen, biochemical, fluorescence intensity, uHTS | Low molecular weight phosphotyrosine protein phosphatase (Homo sapiens), P24666 | recombinant LMPTP-A, OMFP fluorogenic substrate | inhibition, % at 20 µM | 360,000 compounds, 0.22% hits;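 active means compounds that cut the enzyme signal by at least half of the control window in the single-dose screen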;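 further: plate controls were DMSO wells with enzyme plus substrate for no effect and substrate without enzyme for full effect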
#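 material = LMPTP-A | quantity = 0.625 nM enzyme | reagent = OMFP substrate, 400 µM final | buffer or medium = Bis-Tris pH 6.0, DTT, detergent | detection = endpoint fluorescence intensity from OMFP dephosphorylation | dosing = single 20 µM dose | read-out basis = % inhibition relative to no-enzyme and uninhibited control wells | control set = no-enzyme and uninhibited controls | timing = 50 min at room temperature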
# Scp-1 conf – Scp-1 phosphatase inhibitors, retest, confirmation, biochemical, colorimetric, single concentration; shares compounds with Scp1 inh; recombinant SCP-1 catalytic domain, phosphate release, malachite green absorbance; inhibition, % at 20 µM; 2,500 compounds, 61% hits; AID 540281, 2011;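 further: plate controls were DMSO with enzyme for no effect and buffer wells lacking enzyme for full effect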
# Scp-1 MG ctr – colorimetric readout interference by compounds, confirmation, artefact control for Scp-1 inhibitor project, biochemical, single concentration. apparent inhibition (interference), % at 20 µM. shares compounds with Scp1 inh. 2,500 tested, under 10 active. Colorimetric interference counterscreen, malachite green absorbance 630 nm. AID 540313, 2011;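 further: compounds added after enzyme reaction finished so only phosphate colour detection is probed; plate controls were DMSO wells with completed Scp-1 reaction for no effect and substrate wells lacking enzyme for full effect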
# Scp-1 Tm shift – Scp-1 binding by thermal shift, confirmation, orthogonal assay for Scp-1 inhibitor project, biophysical, differential scanning fluorimetry. AID 540329, 2011. shares compounds with Scp1 inh. Recombinant SCP1, Sypro Orange thermal shift Tm. thermal shift relative to vanadate control, % at 40 µM. 1,500 compounds, 25% hits;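 active means substances whose mean melting-temperature shift, as a percentage of the reference inhibitor's shift, reaches about 5.3%, limit read from the data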;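 further: 0% = Tm of DMSO wells and 100% = Tm with sodium orthovanadate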
# Beacon interf DR – spectral interference with molecular beacon fluorescence, dose response, artefact control for DNMT1 inhibitor project, biochemical, fluorescent molecular beacon. spectral interference counter-screen. AID 602382, 2012. shares compounds with DNMT1 inh. IC50, µM. 200 tested, under 10 active; call rule not given here
# DNMT1 inh conf – DNMT1 methyltransferase inhibitor retest, confirmation, biochemical, molecular beacon, fluorescence, single concentration | shares compounds with DNMT1 inh | inhibition, % at 10 µM | DNMT1 molecular beacon HinP1I cleavage | AID 602385, 2012 | 2,300 compounds, 8% hits;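 active means average inhibition of at least 30% in the single-concentration confirmation test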
# Beacon interf – counter-screen for DNMT1 inhibitors: spectral interference; shares compounds with DNMT1 inh; DNMT1 molecular beacon spectral interference counterscreen, fluorescence 485/520; activation (fluorescence interference), % at 10 µM; 2,300 compounds, 1% hits;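 active means activation of at least 30% at 10 µM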;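 further: DNMT1 catalytic domain with a HinP1I cleavage step and a FAM/dabcyl DNA beacon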
# An asterisk follows results filed as active; x = no result given.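 How the source made its calls, unless noted: active means inhibition of at least 30% at 20 µM; inactive means the rest.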
SMILES,SUMO1 PPI mod,Scp1 inh,STEP inh,NadD inh,DNMT1 inh,LMPTP block,Scp-1 conf,Scp-1 MG ctr,Scp-1 Tm shift,DNMT1 inh conf,Beacon interf,others
Cc1cc2nc(-c3ccc(SCc4ccccc4C#N)nc3)[nH]c2cc1C,8.6,0.3,2.8,9.2,29.7,2.4,x,x,x,x,x,
Cc1nc(C)c(NC(=O)N2CCc3ccccc32)cc1NC(=O)N1CCc2ccccc21,5.4,-7.3,-2.6,9.1,-7.1,4.9,x,x,x,x,x,
Cc1cnc(C(=O)OCC(=O)N2c3ccccc3CC2C)cn1 (stereo unspecified),1.7,-2.5,-2.6,2.6,1.1,-0.9,x,x,x,x,x,
O=C1COc2ccc(C(=O)COC(=O)/C=C/c3ccco3)cc2N1,-12.6,59.0*,8.0,-0.9,57.0*,16.2,56.8*,-10.1,-14.5,4.6,3.4,
COc1ccc2c(=O)c3c(=O)n(Cc4ccco4)c(-c4ccco4)nc3oc2c1,13.4,91.6*,20.0,9.1,86.3*,47.1,74.2*,-1.9,4.4,4.1,2.4,
CCOC(=O)c1ccc(NC(=O)CSc2nc(C)cc(=O)[nH]2)cc1,6.5,70.7*,2.4,11.7,88.1*,16.6,57.9*,-19.4,10.5*,19.0,2.7,
O=C(NNC(=O)c1cc2cc3ccccc3nc2s1)c1cccc(C(F)(F)F)c1,0.3,75.1*,29.2,16.1,50.8*,27.7,71.2*,-14.0,-15.8,0.8,4.1,
CC(C)C[C@H]1CNC(=S)N1C[C@H]1CCCN1C[C@H](Cc1ccc(O)cc1)N1C[C@H](Cc2ccccc2)N(CC2CCCCCC2)C1=S,0.8,x,4.4,17.7,-13.3,6.1,x,x,x,x,x,
Cc1cccc(C)c1NC(=O)CNC(=O)c1cn(-c2ccccc2)nc1-c1ccccc1,0.3,-4.5,-0.7,-1.4,-0.9,0.0,x,x,x,x,x,
CSc1ncccc1C(=O)OCc1nc2ccsc2c(=O)[nH]1,13.4,-9.5,0.3,-0.4,1.2,-0.9,x,x,x,x,x,
CN(C)/C=C/C=C1C(=O)CCCC1=O,-6.3,57.9*,2.0,-0.7,55.0*,0.4,48.8*,-6.2,-8.8,-0.1,0.6,
O=C(O)C1=C(C(=O)O)C2C=CC1C2,24.5,72.0*,33.3,-4.0,60.4*,0.6,51.6*,-15.0,-3.0,5.0,2.4,
COc1ccc(Cn2c(-c3ccco3)nc3oc4cc(OC)ccc4c(=O)c3c2=O)cc1,16.1,79.4*,8.6,24.7,61.3*,32.5,67.8*,-10.4,-1.7,14.9,-5.7,
CC1(CC(=O)N/N=C/c2cc([N+](=O)[O-])c(O)cc2O)OCCO1,-14.2,69.5*,14.5,-2.7,69.4*,69.3*,64.2*,-3.5,6.1*,2.4,-3.0,
O=C(OCc1cc(=O)n2c(n1)sc1ccccc12)c1ccc(O)cc1,9.2,63.9*,3.4,-0.5,56.2*,1.7,53.5*,-20.8,-8.8,1.2,2.3,
Cc1ccc(C(=O)O)cc1-c1ccc(/C=C2/NC(=O)N(c3ccccc3)C2=O)o1,25.2,63.0*,4.8,18.0,92.2*,4.3,67.9*,-12.3,12.6*,34.1*,-2.0,Beacon interf DR=>99
CCN(CC(O)Cn1c2ccccc2c2ccccc21)S(=O)(=O)c1ccc(C)cc1 (stereo unspecified),-0.4,-8.1,-0.4,-4.8,-13.7,4.5,x,x,x,x,x,
O/N=C1\CCC\C1=C/c1ccco1,-1.1,1.8,0.3,2.7,24.1,-1.0,x,x,x,x,x,
CC(NC(=O)c1noc2c1CCCC2)c1ccccc1 (stereo unspecified),-1.3,-4.4,-4.8,7.3,1.6,-1.4,x,x,x,x,x,
COc1cccc(NC(=O)CN(C)C(=O)COc2ccc3ccccc3c2)c1,-2.0,-6.8,1.7,-0.2,-5.2,-0.1,x,x,x,x,x,
CCOC(=O)CNC(=O)CSc1ncnc2c1cnn2-c1ccccc1,0.5,-6.2,0.1,-2.5,1.9,-0.6,x,x,x,x,x,
C=C(C)[C@H]1CC=C(C)/C(=N/NC(=O)CNc2ccccc2OC)C1,-2.6,-2.7,0.5,-6.2,-3.9,0.2,x,x,x,x,x,
CCc1nc2oc3ccccc3c(=O)c2c(=O)n1-c1ccc(C)cc1,10.6,64.9*,5.4,-1.9,78.3*,46.6,56.3*,-15.6,4.1,4.9,0.8,
Cc1cccc(C(=O)N[C@H](C(=O)OCc2cc(=O)n3c(n2)sc2ccccc23)C(C)C)c1,7.8,72.5*,9.1,2.1,98.1*,23.1,49.7*,-22.1,2.4,3.1,0.6,
O=C(/C=C/c1ccco1)OCC(=O)N1CCCCC1,-14.0,96.2*,40.9*,-1.5,50.3*,14.8,50.6*,-19.9,-8.3,-1.3,-0.2,
CN1CCN(S(=O)(=O)c2cccc(C(=O)Oc3ccc(C(C)(C)C)cc3)c2)CC1,-0.2,-0.4,-0.4,-12.8,0.7,-3.6,x,x,x,x,x,
O=C1C(=O)N(CCN2CCOCC2)C(c2cccc(Cl)c2)/C1=C(\O)c1ccc2c(c1)OCCO2 (stereo unspecified),-3.7,-1.1,2.0,9.8,-4.0,-0.2,x,x,x,x,x,
Cc1ccccc1NC(=O)Cn1nnc(S(=O)(=O)c2ccc(C(C)(C)C)cc2)c1N,9.9,106.0*,20.9,13.1,60.6*,47.6,75.8*,-18.9,-28.8,-1.3,2.3,

# Compound activity from PubChem.
